aDG glyco act = alpha-DG glycosylation activation | Pro5-aDG cells, alpha-DG glycosylation AlphaScreen (IIH6); 0% Pro5, 100% B10-LARGE cell signal | 0.22% of 360,000 active | activation, % at 10 µM | AID 624168;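 active = activation of at least 8% versus controls, or a plate z-score of at least 8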;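 also: Pro5 are CHO cells carrying HIG-tagged alpha-DG that lacks glycosylation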
proCasp7 act = counter-screen: procaspase-7 (human) activation; P55210; recombinant procaspase-7, Ac-DEVD-pNA absorbance 405 nm; D23A/D198A/D206A triple mutant, cannot self-cleave; scale: DMSO 0, 5 µM enzyme 100; activation, % at 8.5 µM; 0.093% of 330,000 active;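 active = percent activation above the screen-wide mean plus 3 SD, cut at about 25% in these data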
Target sequence (P55210 whole entry D23A/D198A/D206A): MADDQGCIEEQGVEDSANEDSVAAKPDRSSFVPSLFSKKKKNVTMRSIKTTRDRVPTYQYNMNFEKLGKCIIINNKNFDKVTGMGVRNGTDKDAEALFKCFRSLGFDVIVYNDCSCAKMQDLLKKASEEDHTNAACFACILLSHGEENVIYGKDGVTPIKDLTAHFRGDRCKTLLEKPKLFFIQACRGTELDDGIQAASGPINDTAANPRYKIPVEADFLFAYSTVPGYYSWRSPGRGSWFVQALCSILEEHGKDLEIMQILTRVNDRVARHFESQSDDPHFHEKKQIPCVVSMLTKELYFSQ
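System: Procaspase-7 triple mutant (PC-7 D3A); measure: % activation from two-timepoint absorbance difference, scaled to controls; times: 1 h compound preincubation, 2 h substrate cleavage, 25 °C; also added: Ac-DEVD-pNA substrate, 400 µM as added; measured by: Epi-absorbance of released pNA at 405 nm, two timepoints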
GRIN3A LBD mod = modulates the human NR3A ligand-binding domain; NR3A LBD differential scanning fluorimetry, Tm shift; 0% = protein alone, 100% = glycine-bound protein; 2.5% of 340,000 active; Tm shift relative to glycine control, % at 25 µM;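 active = melting temperature shift of at least 10% of the positive control shift, at one fixed dose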
procasp3 activ = activators of human procaspase-3 | P42574 | recombinant procaspase-3 D3A, Ac-DEVD-pNA absorbance 405 nm | activation, % at 8.5 µM | 0.11% of 330,000 active | AID 463141;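 active = activation above the mean of all tested compounds plus 3 SD, cut at about 21% in these data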;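 also: 0% = DMSO alone and 100% = DMSO wells spiked with extra 5 µM PC-3 D3A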
Target sequence (P42574 whole entry D9A/D28A/D175A): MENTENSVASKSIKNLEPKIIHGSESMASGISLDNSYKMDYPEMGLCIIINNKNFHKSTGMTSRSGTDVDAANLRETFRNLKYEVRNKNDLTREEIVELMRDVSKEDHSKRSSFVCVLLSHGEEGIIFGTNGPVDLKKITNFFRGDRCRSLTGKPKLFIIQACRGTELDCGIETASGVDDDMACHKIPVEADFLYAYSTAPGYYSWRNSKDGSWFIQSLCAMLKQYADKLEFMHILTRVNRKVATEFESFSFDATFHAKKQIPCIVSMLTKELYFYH
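Assay system: Procaspase-3 D3A mutant, all three cleavage aspartates alanine. Buffer or medium: Zinc-free HEPES saline buffer with Triton X-100. Times: 1 h compound preincubation, 2 h substrate hydrolysis at 25 °C. Measured by: 405 nm absorbance of p-nitroaniline, reads at 0 and 120 min. Read-out basis: percent activation relative to control range. Replicates: singlicate.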
MPTP inh = permeability transition pore inhibition. inhibition, % at 10 µM. isolated mouse mitochondria, Ca2+ swelling absorbance, 30 min. 1.4% of 360,000 active;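 active = inhibition of 50% or more, scaled per plate between neutral and stimulator controls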;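 also: 0% = DMSO wells given calcium and 100% = 1 mM EGTA wells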
MPTP counter = Rhodamine 123 counter-screen of mitochondrial pore hits; shares compounds with MPTP inh; isolated mitochondria, membrane potential, Rhodamine 123 fluorescence; inhibition, % at 10 µM; 78% of 5,000 active; in the data active = inhibition above about 22%;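 also: 0% = DMSO vehicle and 100% = positive control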
MPTP swell DR = dose response confirmation of mitochondrial permeability transition pore inhibitors. isolated mitochondria swelling, absorbance. 58% of 780 active. IC50, µM. shares compounds with MPTP inh; in the data active = IC50 below about 20 µM
MPTP counter DR = counter-screen for mitochondrial permeability transition pore inhibitors, dose response; shares compounds with MPTP inh; 49% of 780 active; isolated mitochondria counterscreen, fluorescence read-out; IC50, µM; AID 651564; in the data active = IC50 below about 80 µM
Numbers without * were called inactive; i = inactive; · = no result given. Compounds with a hit are over-represented: about 3.7% of the library has one in this group of screens.

SMILES	aDG glyco act	proCasp7 act	GRIN3A LBD mod	procasp3 activ	MPTP inh	MPTP counter	others
COC(=O)/C(=C\Nc1cccc(Cl)c1C)c1ncc(C(F)(F)F)cc1Cl	0	-1	-2	6	75*	8	MPTP swell DR=19*;MPTP counter DR=>80
CCOC(=O)c1sc(NC(=O)Nc2ccc(Cl)cc2)nc1C	1	7	28*	1	97*	67*
Fc1ccc(CNC(=S)Nc2ccc(Cl)cc2Cl)cc1	0	-4	-9	19	100*	106*
CC(C)OC(=O)c1cc(C(=O)c2cc(Br)ccc2O)coc1=N	0	-8	-2	-1	-1	·
Cc1cccc(C(=O)N/C(=C\c2ccco2)C(=O)N2CCCC2)c1	0	-8	7	3	-2	·
CN(C)Cc1c(C(=O)N/N=C/c2cccc(OCc3ccccc3)c2)nnn1-c1nonc1N	0	2	5	3	65*	80*
CCOC(=O)c1cnc(-c2ccccc2)nc1Oc1ccc(Cl)c(Cl)c1	0	-12	0	4	0	·
O=C1c2ccccc2C(=O)N1C(CO)C(O)c1ccc([N+](=O)[O-])cc1 (configuration not stated)	0	1	-2	5	0	·
CN(C)CCN1CCN(C2CN(CCc3ccccc3)S(=O)(=O)C2)CC1 (configuration not stated)	0	·	·	·	1	·
COc1cc(C)c(NC(=S)Nc2ccc(C)c(Cl)c2)cc1OC	0	-18	6	-13	61*	77*
CC1CN(S(=O)(=O)c2ccc(C(=O)N(CCCN(C)C)c3nc4c(Cl)cccc4s3)cc2)CC(C)O1 (configuration not stated)	0	10	1	-1	-1	·
OC(COc1ccc(Br)cc1)CN1CCC(Cc2ccccc2)CC1 (configuration not stated)	0	9	1	5	64*	-3	MPTP swell DR=6.3*;MPTP counter DR=34*
COc1ccccc1OCCCCOc1ccccc1F	0	-3	3	3	-1	·
CCCc1c(C(=O)N/N=C/c2c[nH]c3ccccc23)nnn1-c1nonc1N	0	·	·	·	1	·
O=C(Cc1ccccc1)NC(NC(=S)Nc1cc(Cl)ccc1Cl)C(Cl)(Cl)Cl (configuration not stated)	0	2	16*	-2	98*	70*
Cc1cc(NC(=O)Nc2ccc(Cl)c(Cl)c2)no1	0	-7	-3	3	82*	94*
COc1ccc2cc(CNCCOCCOCCNCc3ccc4cc(OC)ccc4c3)ccc2c1	-1	·	-2	·	97*	-10
O=C(CONS(=O)(=O)c1ccc(Cl)cc1)NCCNc1ncc(C(F)(F)F)cc1Cl	0	-4	-19	4	70*	77*
Cc1ccc2nc(N(CCCN(C)C)C(=O)COc3ccc(Cl)cc3)sc2c1	0	8	0	-8	56*	-19	MPTP swell DR=4.2*;MPTP counter DR=78*
Cc1ccc(S(=O)(=O)NCCC(=O)NC2CCCCCC2)cc1	0	·	0	·	0	·
O=[N+]([O-])c1ccc2c(c1)nc1n2CCCCC1	0	5	0	6	2	·
CCC1CCCCN1S(=O)(=O)c1ccc(NC(=O)c2ccncc2)cc1 (configuration not stated)	3	3	4	-2	75*	89*
COc1ccc(/C=C/C(=O)Nc2cccc(C(C)=O)c2)cc1	0	14	-8	-7	2	·
O=C(N/N=C/c1cn(-c2ccccc2)nc1-c1cccs1)c1ccccc1F	1	-2	4	-2	2	·
COC(=O)CCCCCN1C(=O)/C(=C\c2ccncc2)SC1=S	0	-8	4	-15	36	·
SMILES	aDG glyco act	proCasp7 act	GRIN3A LBD mod	procasp3 activ	MPTP inh	MPTP counter	others
COCc1cn(-c2nc3ccccc3s2)nn1	0	·	·	·	0	·
COc1ccc(-c2nc(-c3cccc(C)c3)nc(N3CCN(C)CC3)c2C#N)cc1	1	3	-7	6	91*	1	MPTP swell DR=i;MPTP counter DR=>80
COC(=O)c1c(NC(=O)Cc2ccccc2)sc2c1CC(C)(C)NC2(C)C	0	-2	1	4	74*	-3	MPTP swell DR=i;MPTP counter DR=>80
NCc1oc(-c2ccccc2)cc1C(=O)O	0	4	1	3	0	·
S=c1nc[nH]c2c1[nH]c1ccccc12	0	-20	5	1	-3	·
COC(=O)C(C)Sc1snnc1-c1ccccc1 (configuration not stated)	0	-14	1	3	3	·
C=CCc1cc(Cl)ccc1OC(=O)Nc1cccc(Cl)c1	0	1	11*	1	93*	97*
O=C(N/N=C/c1cn(-c2ccccc2)nc1-c1cccs1)c1ccc(Cl)cc1	0	-2	27*	0	70*	65*
O=C(COc1ccccc1C(=O)O)Nc1nc2ccc([N+](=O)[O-])cc2s1	0	-11	14*	-8	94*	83*
COC(=O)c1sc(NC(=O)c2cc(-c3ccccc3)nc3ccccc23)c(C#N)c1C	0	-32	21*	-18	66*	70*
Cc1sc2ncnc(NCCc3ccc(S(N)(=O)=O)cc3)c2c1C	1	-2	0	0	86*	106*
O=c1c2ccccc2nc(-c2ccccc2)n1O	0	-5	0	2	1	·
Cc1occc1C(=O)N1CCN(c2ccc(Cl)c(Cl)c2)CC1	2	3	1	13	-3	·
CCOC(=O)c1c(C)c2c(=O)[nH]cnc2n1-c1ccccc1	0	-17	0	-5	0	·
Oc1cccc2c(NC(=S)Nc3ccc(SC(F)F)cc3)cccc12	-1	-15	25*	-7	88*	88*
CC(C)N1CCc2c(sc(NC(=O)c3cc(-c4cccs4)nc4ccccc34)c2C(N)=O)C1	0	-5	5	-9	83*	-29
O=C1OCCN1C(=O)[C@H]1[C@H](c2ccccc2)C(c2cccc(Cl)c2)=NN1c1ccc(Br)cc1	0	18	7	17	1	·
Cc1cc(Cl)ccc1NC(=O)C(=O)N/N=C/c1ccc2c(c1)OCO2	0	5	-1	8	2	·
CC(Nc1nc(-c2ccccc2F)nc2ccccc12)c1ccccc1 (configuration not stated)	0	1	3	-2	0	·
C/C(=N\NC(=O)c1cc2ccccc2cc1O)c1cc2ccccc2o1	0	-4	5	-3	98*	57*

Screening results as filed in PubChem BioAssay.
